# Source: PubChem (Sanford-Burnham Center for Chemical Genomics)
# STEP block = blocks human striatal-enriched tyrosine phosphatase; P54829; recombinant STEP, OMFP fluorogenic substrate, fluorescence; inhibition, % at 20 µM; hit rate 0.25% among 360,000;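 active = inhibition at 20 µM, scaled per plate between control wells, above about 37%, limit read from the data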;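 note: 0% = DMSO with enzyme and substrate and 100% = substrate only without enzyme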
# Target sequence (P54829 whole entry, looked up): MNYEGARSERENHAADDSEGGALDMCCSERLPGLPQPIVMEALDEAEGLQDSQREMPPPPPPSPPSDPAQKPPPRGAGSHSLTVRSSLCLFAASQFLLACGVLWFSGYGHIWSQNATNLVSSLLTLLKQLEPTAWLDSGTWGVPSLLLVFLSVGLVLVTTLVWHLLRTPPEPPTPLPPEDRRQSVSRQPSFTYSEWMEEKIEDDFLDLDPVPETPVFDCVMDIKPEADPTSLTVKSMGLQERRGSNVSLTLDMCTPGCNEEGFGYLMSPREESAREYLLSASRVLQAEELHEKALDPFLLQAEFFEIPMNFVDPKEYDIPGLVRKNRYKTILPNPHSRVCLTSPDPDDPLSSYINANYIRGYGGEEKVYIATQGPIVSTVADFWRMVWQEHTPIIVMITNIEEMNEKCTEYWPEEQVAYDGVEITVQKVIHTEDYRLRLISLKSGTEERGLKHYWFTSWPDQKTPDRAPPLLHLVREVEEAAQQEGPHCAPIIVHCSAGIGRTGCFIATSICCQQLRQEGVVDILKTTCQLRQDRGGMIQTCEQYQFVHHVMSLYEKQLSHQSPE
#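 Also added – OMFP at 25 µM · Test system – STEP tyrosine phosphatase · Technique – FITC-channel fluorescence of OMFP product · Schedule – 20 min at room temperature, dark · Evaluation – control-normalized % inhibition with plate pattern correction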
# SUMO1 PPI mod = alters human SUMO1 binding to SIM partners. P63165. SUMO1 binding to a labelled peptide, TR-FRET, 1 h. inhibition, % at 20 µM. hit rate 0.33% among 360,000. AID 602429; in the data active = inhibition above about 37%
# Target sequence (P63165 whole entry, looked up): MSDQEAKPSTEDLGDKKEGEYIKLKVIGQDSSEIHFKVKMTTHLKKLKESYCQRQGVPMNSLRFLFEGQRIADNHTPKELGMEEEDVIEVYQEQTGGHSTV
# Scp-1 inhibitor = Scp-1 (human) phosphatase inhibition; Recombinant Scp1, phosphopeptide, malachite green phosphate absorbance; Q9GZU7; inhibition, % at 20 µM; hit rate 0.88% among 340,000;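 active = inhibition above about 50% at 20 µM, limit read from the data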;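 note: plate controls were DMSO wells with enzyme for no effect and wells lacking enzyme for full effect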
#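 Material: truncated SCP-1 phosphatase (76-261aa) / Buffer or medium: 50 mM Tris acetate pH 5.5, 0.005% Tween-20, 10 mM MgCl2 / Compound dosing: one concentration, 20 µM, with 1.0% DMSO / Incubation: 45 min room-temperature reaction, 5 min colour, 30 min stabiliser / Detection: colorimetric free-phosphate detection, absorbance 630 nm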
# LMPTP block = LMPTP (human) inhibition; recombinant LMPTP-A, OMFP fluorogenic substrate, fluorescence intensity; inhibition, % at 20 µM; hit rate 0.22% among 360,000; AID 651560;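 active = compounds that cut the enzyme signal by at least half of the control window in the single-dose screen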;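 note: plate controls were DMSO wells with enzyme plus substrate for no effect and substrate without enzyme for full effect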
#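 Test system: LMPTP-A, protein tyrosine phosphatase of low molecular weight; Input: 0.625 nM enzyme; Incubation: 50 min dark incubation at room temperature; Signal: endpoint fluorescence intensity from OMFP dephosphorylation; Read-out basis: % inhibition versus control wells.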
# DNMT1 block = DNMT1 (human) enzyme inhibition; inhibition (reported as % activation of signal), % at 10 µM; DNMT1 molecular beacon, Hinp1I cleavage, fluorescence; P26358; hit rate 0.83% among 360,000; in the data active = inhibition above about 50%
# Scp1 confirm = confirmation of human Scp-1 phosphatase inhibitors | shares compounds with Scp-1 inhibitor | recombinant SCP-1 catalytic domain, phosphate release, malachite green absorbance | inhibition, % at 20 µM | hit rate 61% among 2,500 | AID 540281;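 note: plate controls were DMSO with enzyme for no effect and buffer wells lacking enzyme for full effect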
# MG interference = interferes with malachite green readout, flagging false Scp-1 hits; shares compounds with Scp-1 inhibitor; Colorimetric interference counterscreen, malachite green absorbance 630 nm; apparent inhibition (interference), % at 20 µM; 2,500 tested, under 10 active; AID 540313;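 note: compounds added after enzyme reaction finished so only phosphate colour detection is probed; plate controls were DMSO wells with completed Scp-1 reaction for no effect and substrate wells lacking enzyme for full effect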
# Scp1 DSF = binds human Scp-1, shifting its melting temperature. shares compounds with Scp-1 inhibitor. Recombinant SCP1, Sypro Orange thermal shift Tm. thermal shift relative to vanadate control, % at 40 µM. hit rate 25% among 1,500. AID 540329;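 active = substances whose mean melting-temperature shift, as a percentage of the reference inhibitor's shift, reaches about 5.3%, limit read from the data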;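 note: 0% = Tm of DMSO wells and 100% = Tm with sodium orthovanadate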
# Numbers without * were called inactive; / = no result shown. Shown are actives, neighbours in structure and some others; about 1.7% of the full set was active somewhere.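 Rule for the calls, unless noted: active = inhibition of at least 30% at 20 µM; inactive = the rest.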
SMILES,STEP block,SUMO1 PPI mod,Scp-1 inhibitor,LMPTP block,DNMT1 block,Scp1 confirm,MG interference,Scp1 DSF
O=C(COc1ccccc1Cl)Nc1ccc(C(=O)O)cc1NC(=O)COc1ccccc1Cl,-2,6,3,-1,2,/,/,/
Cc1nn(CC(=O)N2CCN(Cc3ccccc3)CC2)c(=O)c2ccccc12,-2,-3,-7,0,-3,/,/,/
C/C(=N\NC(=O)c1cccc(N/N=C(\C)c2ccco2)c1)c1ccco1,2,23,61*,8,4,62*,-15,6.1*
CCC1N=C(SC)NC(C)=C1C(=O)c1ccccc1 (centres undefined),-6,-4,96*,1,0,-2,-13,/
Cc1ccc(S(=O)(=O)c2c(O)c3ccc(C(=O)O)cc3[nH]c2=O)cc1,2,7,-16,-4,3,/,/,/
COc1ccc(-c2cn3nc(SCC(=O)NCC4CCCO4)ccc3n2)cc1 (centres undefined),0,-6,-9,1,-2,/,/,/
CCc1ccc(CN2CCCC(CNC(=O)c3cccc(OC)c3OC)C2)cc1 (centres undefined),-3,-2,-2,0,-1,/,/,/
O=C(CCN1C(=O)/C(=C/C=C/c2ccccc2)SC1=S)Nc1ccccn1,-1,-8,-1,1,9,/,/,/
Cc1ccccc1NC(=O)CN1C(=O)N/C(=C\c2ccccc2OCc2ccc(C(=O)O)cc2)C1=O,3,-13,103*,36,29,83*,-13,-487
Cc1ccc2c3c(cccc13)-c1ccccc1C2=O,1,-17,-14,4,28,/,/,/
COC(=O)[C@]1(Cc2ccccc2)N[C@H](c2ccc(-c3cccc(Cl)c3)c(OC)c2)[C@@H]2C(=O)N(C)C(=O)[C@@H]21,4,-16,0,4,-18,/,/,/
O=C(O)C(O)c1ccccc1 (centres undefined),-3,5,-6,-1,2,/,/,/
CCOc1ccc(NC(=S)NC(=O)/C=C/c2ccco2)cc1,3,-10,-5,-1,-4,/,/,/
N#Cc1cccc(C(=O)C(=O)N2CCCN(Cc3ccc(F)cc3)CC2)c1,/,-2,/,-1,/,/,/,/
Cc1[nH]c2ccccc2c1/C=N/NC(=O)CNC(=O)c1ccc2c(c1)OCCO2,0,4,66*,1,-3,-4,-3,/
CCOCCCNC(=O)c1cn(CC)c2ccc(S(=O)(=O)N(C)C3CCCCC3)cc2c1=O,2,5,-7,0,2,/,/,/
CCn1c(=O)cc(OCC(=O)NCc2ccco2)c2ccccc21,2,-1,57*,-2,19,30,-5,/
CCCN(C)C[C@H]1OCc2cnnn2CCCC(=O)N([C@H](C)CO)C[C@@H]1C,0,-2,/,0,1,/,/,/
O=C(O)c1ccc([N+](=O)[O-])c(CS(=O)(=O)c2ccc(Cl)cc2)c1,-1,0,66*,-1,-1,4,-15,/
CCOC(=O)[C@]12CCC=C1N(Cc1ccc3c(c1)OCO3)C(=O)[C@H](CC(=O)NCc1cccc(C(F)(F)F)c1)C2,/,5,/,3,/,/,/,/
CCOC(=O)C1=C(C)N=c2s/c(=C\c3cccc(OCC(=O)O)c3)c(=O)n2C1c1ccccc1OC (centres undefined),2,-3,61*,1,-12,33*,-14,5.8*
CCCN(C)C1CN(Cc2cn(Cc3cccc(C(F)(F)F)c3)nn2)S(=O)(=O)C1 (centres undefined),/,0,/,-1,/,/,/,/
CN(C)c1ccc(/C=N/NC(=O)C2COc3ccccc3O2)o1 (centres undefined),1,2,-10,0,-3,/,/,/
O=C(Nc1cccc(-c2nc3ccccc3s2)c1)c1cccs1,-2,0,-7,4,-13,/,/,/
CCOc1ccc(C(=O)Nc2ccc(-c3cc4ccccc4oc3=O)c(C)c2)cc1[N+](=O)[O-],4,2,60*,13,20,41*,-29,3
SMILES,STEP block,SUMO1 PPI mod,Scp-1 inhibitor,LMPTP block,DNMT1 block,Scp1 confirm,MG interference,Scp1 DSF
CC(C)C[C@H]1CNC(=S)N1C[C@H]1CCCN1C[C@H](CC(C)C)N1C[C@H](Cc2ccc(O)cc2)N(CC2CCCCCC2)C1=S,8,9,/,5,-10,/,/,/
COc1ccc(NC(=O)N(C)C[C@H]2Oc3ccc(NC(=O)Nc4c(C)noc4C)cc3C(=O)N([C@H](C)CO)C[C@@H]2C)cc1,2,7,62*,0,4,-3,-20,/
CCn1cc(C(=O)NCc2ccco2)c(=O)c2cc(F)c(N3CCN(C(=O)c4ccco4)CC3)cc21,3,16,58*,6,6,37*,-11,-10
O=C(C[n+]1ccc(C(=O)c2ccccc2)cc1)Nc1ccccc1OC(F)F,-1,-46,83*,-2,-2,-3,0,/
O=C(Nc1ccc2c(c1)C(=O)NC2=O)c1cccc(Cl)c1,22,3,54*,3,28,66*,-14,0
CC1=NN(c2nc(-c3ccc(C)cc3)cs2)C(=O)C1N=Nc1ccccc1O (centres undefined),2,20,58*,2,15,71*,-18,7.4*
O=C(Nc1ccc2c(c1)C(=O)NC2=O)c1ccc(Cl)s1,22,-7,85*,5,3,-2,-15,/
CC[n+]1c(C)cc(C)n1-c1ccccc1,0,-2,95*,0,-40,92*,-9,-7
Cc1cc(OCC(=O)OCC(=O)N2c3ccccc3NC(=O)C2(C)C)ccc1Cl,-1,9,60*,7,33,57*,-19,1
O=C(NCCNC(=O)c1ccc(F)cc1)c1ccc(F)cc1,0,7,-6,-1,3,/,/,/
N#Cc1c(SCC(=O)Nc2cccc(C(F)(F)F)c2)sc2c(O)cc(=O)[nH]c12,5,13,54*,13,7,34*,-13,8.1*
CC(C)CNC(=O)C(=O)NCC1OCCN1S(=O)(=O)c1cccs1 (centres undefined),0,1,-2,-1,-2,/,/,/
COc1ccc(Cc2nnc(NN)[nH]c2=O)cc1OC,2,1,-9,1,1,/,/,/
Cc1cc(C)nc(SCC(=O)NNS(=O)(=O)c2ccc(C#N)cc2)n1,1,15,54*,-1,16,62*,3,-4
COc1ccc(CCNC(=O)c2ccc3c(c2)S(=O)(=O)N=C2CCCCCN23)cc1OC,-4,-3,/,1,2,/,/,/
Cc1ccc(NC(=O)CC(=O)Nc2ccc(C)c(C)c2)cc1C,1,4,62*,1,6,82*,-2,0
O=C(COc1ccc(NS(=O)(=O)c2ccc(F)cc2)cc1)N1CCOCC1,-1,1,-4,0,1,/,/,/
